The record followed here is ChEMBL document CHEMBL1124845, “Synthesis and antiviral activity of some 7-[(2-hydroxyethoxy)methyl]pyrazolo[3,4-d]pyrimidine analogues of sangivamycin and toyocamycin” (J Med Chem, 1990).

A short description of assay [1]: (§1) Tested for cytotoxic activity against monkey kidney cells(BSC-1) cells. As to conditions: Cercopithecidae. The format is functional, cell-based. The gist of the method: (§2)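 Cytotoxicity was scored visually on uninfected HFF or BSC-1 cells within the plaque-reduction plates. Drug-induced cytopathology was graded 0 to 4+ at 35- and 60-fold magnification on the day of staining for plaque enumeration.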

Assay [2] deals with HFF. As to the kind of experiment: Tested for cytotoxic activity against human foreskin fibroblasts (HFF) cells. It counts as functional, cell-based. In outline:
as §2

Assay [3] in a line: Tested for cytotoxic activity against human neoplastic cell line(KB cells). It counts as functional, cell-based. The gist of the method: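 KB cells were grown in MEM with Hank salts and 5% FBS. Inhibition of radioactive precursor incorporation into DNA, RNA and protein was measured. IC50s were obtained by regression of percent inhibition against log concentration, and the three values were averaged.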

Assay [4] concerns Human betaherpesvirus 5. In words: Tested for antiviral activity against human cytomegalovirus (HCMV) by means of plaque reduction assay. The format is functional, organism-based. In outline:
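HFF monolayers (MEM(E), 10% FBS) were inoculated with about 50 PFU of a plaque-purified Towne strain HCMV isolate in 0.2 mL. Test compounds were included in the overlay medium and plaques counted. IC50 came from a linear regression of percent inhibition versus log concentration. Positive controls ran in all assays, with sets rejected if the control deviated >1.5 SD.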
Background: In a plaque reduction assay, fewer plaques than in the control indicate reduced infectivity or spread.

Assay [5] concerns Human alphaherpesvirus 1. In words: Tested for antiviral activity against herpes simplex virus-1(HSV-1) by means of plaque reduction assay. The format is functional, organism-based. In outline:
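Monolayer BSC-1 cells (MEM with Earle's salts, 10% FBS) infected with about 100 PFU HSV-1 strain S-148 in 0.2 mL inoculum. Compounds were dissolved in the overlay medium and plaques counted. IC50 was taken from a linear regression of percent inhibition against log concentration. An acyclovir or ganciclovir positive control was run in every assay, and sets deviating >1.5 SD were rejected.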

Assay [6] has as its system BSC-1. The assay is described as §1. The following applies: Chlorocebus aethiops. It counts as functional, cell-based, Cercopithecidae. The gist of the method:
as §2

For the molecule `Nc1nc2c(ncn2COCCO)c(=O)[nH]1` [ACYCLOVIR], the 50% inhibitory concentration (IC50) in assay [1], in assay [2] and in assay [3] was above 100 µM throughout.

In the case of `CC(=O)OCCOCn1nc(C#N)c2c(N)ncnc21`, the IC50 in assay [1] was above 100 µM; in assay [4], above 100 µM; in assay [2] it was above 100 µM; in assay [5], above 100 µM; in assay [3], 54 µM.

On to `N#Cc1nn(COCCO)c2ncnc(N)c12`, for which the IC50 in assay [1], in assay [4], in assay [2] and in assay [5] was above 100 µM in each case.

As to `NC(=O)c1nn(COCCO)c2ncnc(N)c12`, the IC50 in assay [1], in assay [4], in assay [2], in assay [5] and in assay [3] was above 100 µM each time.

Consider `Nc1nc2c(ncn2COC(CO)CO)c(=O)[nH]1` [GANCICLOVIR], for which the IC50 in assay [1] was above 100 µM; in assay [2], above 100 µM; in assay [3], 1000 µM.

As to `COC(=N)c1nn(COCCO)c2ncnc(N)c12`, the IC50 in assay [1], in assay [4], in assay [2] and in assay [5] was above 100 µM each time.

As for `N#Cc1nnc2nc[nH]c(N)c1-2`, the IC50 in assay [6] was above 100 µM; in assay [4], 68 µM; in assay [2], above 100 µM; in assay [5] it was 16 µM.

In the case of `NC(=S)c1nn(COCCO)c2ncnc(N)c12`, the IC50 in assay [1] came out at 100 µM; in assay [4], 2.5 µM; in assay [2], 55 µM; in assay [5], 9 µM; in assay [3] it was 24 µM.

One may read the IC50 as the concentration that inhibits the measured activity by half.
